This is an account of results in publication PMC4652583 (Organic letters, 2012).

Ends that are not written are not given here.

Data set [1] addresses T1, Ube1 (Homo sapiens, UniProt P22314).
T1 sequence (P22314 1-1058): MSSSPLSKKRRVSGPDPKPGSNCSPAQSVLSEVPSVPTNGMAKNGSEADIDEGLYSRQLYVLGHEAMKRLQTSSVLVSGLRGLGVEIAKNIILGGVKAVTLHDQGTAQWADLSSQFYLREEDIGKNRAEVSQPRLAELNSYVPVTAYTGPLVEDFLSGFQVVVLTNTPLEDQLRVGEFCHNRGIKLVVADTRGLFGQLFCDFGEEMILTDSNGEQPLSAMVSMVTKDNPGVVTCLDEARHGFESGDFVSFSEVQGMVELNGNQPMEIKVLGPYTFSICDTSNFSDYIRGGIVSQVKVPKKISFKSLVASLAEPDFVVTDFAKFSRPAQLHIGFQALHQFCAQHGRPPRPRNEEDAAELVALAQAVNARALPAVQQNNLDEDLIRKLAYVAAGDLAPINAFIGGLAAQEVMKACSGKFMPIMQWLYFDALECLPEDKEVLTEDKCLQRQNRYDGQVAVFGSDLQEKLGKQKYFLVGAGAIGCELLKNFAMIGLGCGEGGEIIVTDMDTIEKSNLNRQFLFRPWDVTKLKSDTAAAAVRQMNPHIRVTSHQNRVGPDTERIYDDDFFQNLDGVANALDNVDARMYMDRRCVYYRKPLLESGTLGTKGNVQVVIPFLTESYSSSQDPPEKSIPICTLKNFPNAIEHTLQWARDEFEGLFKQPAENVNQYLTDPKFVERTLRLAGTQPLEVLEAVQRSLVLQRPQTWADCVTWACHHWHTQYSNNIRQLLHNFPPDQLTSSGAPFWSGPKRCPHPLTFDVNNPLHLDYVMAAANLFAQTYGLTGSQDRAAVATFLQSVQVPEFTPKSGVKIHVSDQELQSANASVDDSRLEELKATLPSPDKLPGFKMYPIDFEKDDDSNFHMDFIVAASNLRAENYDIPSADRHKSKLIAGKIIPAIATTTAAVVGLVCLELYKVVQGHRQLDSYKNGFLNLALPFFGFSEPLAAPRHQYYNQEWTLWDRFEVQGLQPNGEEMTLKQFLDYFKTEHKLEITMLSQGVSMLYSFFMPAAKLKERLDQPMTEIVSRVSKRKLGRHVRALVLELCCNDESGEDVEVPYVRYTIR
In words: ATP-PPi exchange kinetics catalyzed by Ube1. Format: biochemical.

In data set [2] the target is T1, Ube1. In words: Competitive inhibition of UB transfer to Ube1. Format: biochemical. In outline: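 Increasing concentrations of test peptide were incubated with 1 µM UB and reacted with Ube1 (E1). UB~E1 thioester conjugate formed in each reaction was measured by Western blot.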
The next data set concerns myeloma and lymphoma. The note with it: in clinical trials for myeloma and lymphoma; ref [9]; cited from earlier work.
Another data set concerns Nedd8 E1. Conditions: ref [8]; cited from earlier work.
Substrate in data set [3]: CC(C)[C@H](N)C(=O)N[C@@H](Cc1c[nH]c2ccccc12)C(=O)N[C@@H](CCCNC(=N)N)C(=O)N[C@@H](Cc1ccccc1)C(=O)N[C@@H](Cc1c[nH]cn1)C(=O)NCC(=O)NCC(=O)O
In words: ATP-PPi exchange kinetics catalyzed by Ube1. Format: biochemical, human. The note with it: other: ATP-PPi exchange catalyzed by Ube1.

Substrate in data set [4]: CC(C)[C@H](N)C(=O)N[C@@H](CCC(N)=O)C(=O)N[C@@H](CCCNC(=N)N)C(=O)N[C@@H](Cc1ccc(O)cc1)C(=O)N[C@@H](Cc1c[nH]c2ccccc12)C(=O)NCC(=O)NCC(=O)O
In words: ATP-PPi exchange kinetics catalyzed by Ube1. Format: biochemical, human. Conditions: other: ATP-PPi exchange catalyzed by Ube1.

Turning to VLRLRGG [P1], the kcat/K1/2 on Ube1 [1] (ATP-PPi exchange catalyzed by Ube1) amounted to 1.28 M⁻¹ s⁻¹. For the same molecule, the “saturation of Ube1” value on Ube1 [1] (at a concentration as high as 500 µM in the ATP-PPi exchange reaction) is given as “could not saturate Ube1”. In addition, the “inhibition of UB loading on E1” value at Ube1 [2] (at a concentration as high as 1 mM, 1 µM UB, Western blot) is reported as “cannot significantly inhibit UB loading on E1”.
For VYRFYGG [P4], the IC50 (usually the midpoint of a concentration-inhibition curve) at Ube1 [2] is 220 µM.
Same read-out and setting: the value for VWRFHGG [P2] was 266 µM; that for VQRYWGG [P3] was 172 µM.
Regarding `NS(=O)(=O)OC[C@@H]1C[C@@H](n2ccc3c(N[C@H]4CCc5ccccc54)ncnc32)C[C@@H]1O` [MLN4924], the anticancer activities entry with myeloma and lymphoma is “promising anticancer activities”. Also, the “inhibition of Nedd8 E1” value in the data set on Nedd8 E1 was “potent inhibitor of the Nedd8 E1”.

B1: Ube1 (Homo sapiens) (protein)
chain: MSSSPLSKKRRVSGPDPKPGSNCSPAQSVLSEVPSVPTNGMAKNGSEADIDEGLYSRQLYVLGHEAMKRLQTSSVLVSGLRGLGVEIAKNIILGGVKAVTLHDQGTAQWADLSSQFYLREEDIGKNRAEVSQPRLAELNSYVPVTAYTGPLVEDFLSGFQVVVLTNTPLEDQLRVGEFCHNRGIKLVVADTRGLFGQLFCDFGEEMILTDSNGEQPLSAMVSMVTKDNPGVVTCLDEARHGFESGDFVSFSEVQGMVELNGNQPMEIKVLGPYTFSICDTSNFSDYIRGGIVSQVKVPKKISFKSLVASLAEPDFVVTDFAKFSRPAQLHIGFQALHQFCAQHGRPPRPRNEEDAAELVALAQAVNARALPAVQQNNLDEDLIRKLAYVAAGDLAPINAFIGGLAAQEVMKACSGKFMPIMQWLYFDALECLPEDKEVLTEDKCLQRQNRYDGQVAVFGSDLQEKLGKQKYFLVGAGAIGCELLKNFAMIGLGCGEGGEIIVTDMDTIEKSNLNRQFLFRPWDVTKLKSDTAAAAVRQMNPHIRVTSHQNRVGPDTERIYDDDFFQNLDGVANALDNVDARMYMDRRCVYYRKPLLESGTLGTKGNVQVVIPFLTESYSSSQDPPEKSIPICTLKNFPNAIEHTLQWARDEFEGLFKQPAENVNQYLTDPKFVERTLRLAGTQPLEVLEAVQRSLVLQRPQTWADCVTWACHHWHTQYSNNIRQLLHNFPPDQLTSSGAPFWSGPKRCPHPLTFDVNNPLHLDYVMAAANLFAQTYGLTGSQDRAAVATFLQSVQVPEFTPKSGVKIHVSDQELQSANASVDDSRLEELKATLPSPDKLPGFKMYPIDFEKDDDSNFHMDFIVAASNLRAENYDIPSADRHKSKLIAGKIIPAIATTTAAVVGLVCLELYKVVQGHRQLDSYKNGFLNLALPFFGFSEPLAAPRHQYYNQEWTLWDRFEVQGLQPNGEEMTLKQFLDYFKTEHKLEITMLSQGVSMLYSFFMPAAKLKERLDQPMTEIVSRVSKRKLGRHVRALVLELCCNDESGEDVEVPYVRYTIR
In the case of B1, in data set [3], the kcat (in general, the number of substrate molecules converted per active site and unit of time at saturation) worked out at 0.0583 ± 0.01 s⁻¹; the kcat/Km (as a rule, the second-order rate constant that governs catalysis at low substrate concentration) was 167 M⁻¹ s⁻¹. For the same molecule, in data set [4], the kcat came out at 0.162 ± 0.0233 s⁻¹ and the kcat/Km was determined as 383 M⁻¹ s⁻¹.
